The list is not random: actives were taken first. Their share in the collection is about 5.8%.
T cruzi growth: blocks T. cruzi growth in NIH3T3 culture; T. cruzi beta-gal in NIH3T3, GalScreen luminescence, 90 h; AID 624255; inhibition, % at 8.34 µM; actives 5.9% (n = 77,000);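 active = mean inhibition above about 93%, with at least 55% of replicates each passing it, limit read from the data, passing the limit was not always enough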
KDM4C inh: blocks human GASC-1 (KDM4C) demethylase activity. GST-KDM4C 2-372, H3K9me3 peptide, LANCE TR-FRET. inhibition, % at 12.5 µM. Q9H3R0. actives 0.15% (n = 96,000). AID 720574;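 active = mean replicate inhibition above about 25%, with at least 55% of replicates also reaching it, limit read from the data, passing the limit was not always enough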
Target sequence (Q9H3R0 2-372 limits assumed): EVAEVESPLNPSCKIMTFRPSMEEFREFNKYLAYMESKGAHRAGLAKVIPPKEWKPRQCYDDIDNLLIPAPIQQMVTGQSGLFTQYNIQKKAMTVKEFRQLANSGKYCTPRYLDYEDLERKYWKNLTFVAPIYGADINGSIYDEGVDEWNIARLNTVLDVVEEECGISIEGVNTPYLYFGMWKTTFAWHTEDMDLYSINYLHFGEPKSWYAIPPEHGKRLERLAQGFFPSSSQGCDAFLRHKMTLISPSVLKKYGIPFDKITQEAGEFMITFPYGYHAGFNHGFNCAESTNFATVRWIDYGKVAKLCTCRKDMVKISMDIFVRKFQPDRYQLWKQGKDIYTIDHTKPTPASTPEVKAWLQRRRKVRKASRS
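material = GST-tagged GASC-1 (JMJD2C) catalytic fragment, aa 2-372 | amount = enzyme final amount 10 nM | medium = HEPES buffer, pH 7.5, plus ascorbate | also added = H3K9me3 peptide substrate, Fe(II), 2-oxoglutarate | dosing = single dose | times = 30 min demethylation and 1 h detection at room temperature | detection = LANCE TR-FRET | read-out basis = Fall in 671/618 emission ratio as inhibition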
IDH1 mut inh: IDH1 R132H (human) inhibition. inhibition, % at 10 µM. IDH1 R132H reductase, diaphorase/resazurin fluorescence, 60 min. actives 0.18% (n = 70,000); in the data active = inhibition above about 34%
Pf Dd2 inh: blocks growth of Plasmodium falciparum Dd2 parasites; P. falciparum Dd2 growth, SYBR Green, 72 h; stronger effect = lower value; activity change, % at 10 µM; actives 2.3% (n = 94,000); AID 1159554; in the data active = activity change below about -80%
Of the large screens only hits and unclear results are named; the others gave an inactive call.

C[C@H]1CN([C@@H](C)CO)C(=O)c2c(c3ccccc3n2C)-c2ccccc2CO[C@H]1CN(C)C(=O)Nc1cccc(Cl)c1Cl	Pf Dd2 inh -90.9 (no result: T cruzi growth, IDH1 mut inh)
C[C@@H](O)C#Cc1ccc([C@@H]2[C@@H](CO)N3CCCCN(C(=O)c4cccc(F)c4)C[C@@H]23)cc1	none (no result: IDH1 mut inh)
C[C@@H]1CN([C@@H](C)CO)C(=O)c2cccc(NC(=O)Nc3cccc4ccccc34)c2O[C@@H]1CN(C)Cc1ccc(C(=O)Nc2ccccc2N)cc1	Pf Dd2 inh -92.4 (no result: T cruzi growth, IDH1 mut inh)
C[C@@H]1CN([C@@H](C)CO)C(=O)c2cccc(NC(=O)c3ccc(-c4nccs4)cc3)c2O[C@@H]1CN(C)Cc1ccc(-c2ccccc2)cc1	none
C[C@@H]1CN([C@@H](C)CO)C(=O)c2cccc(NC(=O)CCCCCC(=O)Nc3ccccc3N)c2O[C@H]1CN(C)Cc1ccc(-c2ccccc2)cc1	Pf Dd2 inh -91 (no result: T cruzi growth)
C[C@@H]1CN([C@@H](C)CO)C(=O)c2cccc(NC(=O)CCCCCC(=O)Nc3ccccc3N)c2O[C@@H]1CN(C)S(=O)(=O)c1cccs1	Pf Dd2 inh -91.5 (no result: T cruzi growth)
O=C(C1CCCC1)N1CCCCN2[C@H](C1)[C@H](c1ccc(-c3cccc(F)c3)cc1)[C@@H]2CO	none (no result: KDM4C inh, IDH1 mut inh)
CCCc1cn([C@H]2C[C@@H]3O[C@H](CO)CC[C@@H]3O[C@@H]2CCc2ccc(-c3ccc(OC)cc3)cc2)nn1	Pf Dd2 inh -83 (no result: T cruzi growth, KDM4C inh, IDH1 mut inh)
COc1ccc2c3c(n(C)c2c1)[C@H](CO)N(C(=O)C1CC1)CC31CN(C(=O)C2CCOCC2)C1	Pf Dd2 inh -87 (no result: T cruzi growth, IDH1 mut inh)
COc1ccc(S(=O)(=O)N(C)C[C@@H]2Oc3ccc(NS(=O)(=O)c4ccc(F)cc4)cc3CC(=O)N([C@@H](C)CO)C[C@@H]2C)cc1	none
C[C@H]1CN([C@@H](C)CO)C(=O)c2c(c3ccccc3n2C)-c2ccccc2CO[C@@H]1CN(C)S(=O)(=O)c1ccc(Cl)cc1	Pf Dd2 inh -85 (no result: IDH1 mut inh)
C[C@H](CO)N1C[C@H](C)[C@H](CN(C)Cc2ccc(Cl)c(Cl)c2)Oc2c(NC(=O)CCCCCC(=O)Nc3ccccc3N)cccc2C1=O	Pf Dd2 inh -88 (no result: T cruzi growth)
C[C@@H]1CCCCO[C@@H](CN(C)C(=O)Nc2cccc3ccccc23)[C@H](C)CN([C@H](C)CO)C(=O)c2cc(NC(=O)Nc3ccc(C(F)(F)F)cc3)ccc2O1	T cruzi growth 109 (no result: IDH1 mut inh)
Cc1ccc(S(=O)(=O)N(C)C[C@@H]2OCCCC[C@@H](C)Oc3ccc(NC(=O)Nc4ccc(C(F)(F)F)cc4)cc3C(=O)N([C@H](C)CO)C[C@@H]2C)cc1	Pf Dd2 inh -82 (no result: T cruzi growth, IDH1 mut inh)
CN1c2ccc(-c3ccc(F)cc3)cc2[C@H]2[C@H](CCN2C(=O)C2CCOCC2)[C@H]1CO	none (no result: IDH1 mut inh)
O=C(C[C@@H]1C[C@H]2c3cc(NS(=O)(=O)c4ccc(F)cc4)ccc3O[C@H]2[C@H](CO)O1)NCc1ccccc1	none
C[C@@H]1CN([C@@H](C)CO)C(=O)c2cccc(NC(=O)Nc3ccccc3)c2O[C@H]1CN(C)Cc1ccc(C(=O)Nc2ccccc2N)cc1	Pf Dd2 inh -86.5
CC(C)NC(=O)Nc1ccc2c(c1)C(=O)N([C@H](C)CO)C[C@@H](C)[C@H](CN(C)S(=O)(=O)c1ccc(F)cc1)OCCCC[C@@H](C)O2	none (no result: IDH1 mut inh, Pf Dd2 inh)
Cc1cccc(S(=O)(=O)N2CCCCN3[C@H](CO)[C@H](c4ccc(C#C[C@H](C)O)cc4)[C@@H]3C2)c1	none (no result: IDH1 mut inh)
C[C@@H]1CN([C@@H](C)CO)C(=O)c2cccc(NC(=O)CCCCCC(=O)Nc3ccccc3N)c2O[C@H]1CN(C)CC1CCCCC1	Pf Dd2 inh -89 (no result: T cruzi growth, IDH1 mut inh)
CNC[C@@H]1OCCCC[C@@H](C)Oc2ccc(NC(=O)CCCN(C)C)cc2C(=O)N([C@H](C)CO)C[C@@H]1C	none (no result: IDH1 mut inh)
CCC(=O)Nc1ccc2c(c1)OC[C@H](C)N(CC1CCOCC1)C[C@H](C)[C@H](OC)CN(C)C2=O	KDM4C inh 44.1
C[C@@H]1CCCCO[C@@H](CN(C)S(=O)(=O)c2ccc(Cl)cc2)[C@@H](C)CN([C@@H](C)CO)C(=O)c2cc(NC(=O)Nc3ccc(C(F)(F)F)cc3)ccc2O1	Pf Dd2 inh -83 (no result: IDH1 mut inh)
CCCc1cn([C@@H]2C[C@@H]3O[C@H](CO)CC[C@@H]3O[C@@H]2CCc2ccc(-c3cccc(OC)c3)cc2)nn1	Pf Dd2 inh -87 (no result: T cruzi growth, KDM4C inh, IDH1 mut inh)
Cc1noc(C)c1S(=O)(=O)Nc1ccc2c(c1)C(=O)N([C@H](C)CO)C[C@@H](C)[C@@H](CN(C)C(=O)Nc1ccc(F)cc1)O2	none
Cn1c(=O)c2[nH]c(-c3ccc(Cl)cc3)c(O)c2n(C)c1=O	none (no result: T cruzi growth, KDM4C inh, Pf Dd2 inh)
COc1ccc(C#Cc2ccc3c(c2)O[C@@H](CN(C)S(=O)(=O)c2ccccc2F)[C@@H](C)CN([C@H](C)CO)S3(=O)=O)cc1	Pf Dd2 inh -88.3 (no result: T cruzi growth)
O=C(Cn1nnc2ccccc21)OCc1ccccc1Cl	none (no result: T cruzi growth, KDM4C inh, Pf Dd2 inh)
COc1ccc(S(=O)(=O)N(C)C[C@@H]2Oc3ccc(NS(=O)(=O)c4ccc(Cl)cc4)cc3CC(=O)N([C@@H](C)CO)C[C@@H]2C)cc1	Pf Dd2 inh -82.5
C[C@@H]1CCCCO[C@@H](CN(C)C(=O)Nc2ccc(C(F)(F)F)cc2)[C@@H](C)CN([C@H](C)CO)C(=O)c2cc(NC(=O)Nc3cccc4ccccc34)ccc2O1	none (no result: T cruzi growth)
N#Cc1cccc(-c2ccc([C@H]3[C@H](CO)N4CCCCN(S(=O)(=O)c5ccccc5)C[C@@H]34)cc2)c1	none (no result: IDH1 mut inh)
CCCc1cn([C@H]2C[C@@H]3O[C@H](CO)CC[C@@H]3O[C@@H]2CCc2ccc(-c3cccc(OC)c3)cc2)nn1	none (no result: T cruzi growth, KDM4C inh, IDH1 mut inh)
C[C@@H]1CN([C@@H](C)CO)C(=O)c2c(c3ccccc3n2C)-c2ccccc2CO[C@H]1CN(C)S(=O)(=O)c1ccc(F)cc1	none (no result: IDH1 mut inh)
COc1ccc2c3c([nH]c2c1)[C@H](CO)N(C(=O)Nc1ccc(F)cc1)CC31CCN(S(=O)(=O)c2cccc(C)c2)CC1	Pf Dd2 inh -83 (no result: T cruzi growth, IDH1 mut inh)
COc1ccc2c3c([nH]c2c1)[C@@H](CO)N(C(=O)Nc1cccc(F)c1)CC31CN(CC2CCOCC2)C1	Pf Dd2 inh -93 (no result: T cruzi growth, IDH1 mut inh)
N#C[C@H]1[C@@H](c2ccc(C3=CCCCC3)cc2)[C@H](CO)N1C(=O)c1cccc(F)c1	none (no result: IDH1 mut inh)
C/C=C/c1ccc2c(c1)O[C@H](CN(C)S(=O)(=O)c1ccccc1OC)[C@H](C)CN([C@@H](C)CO)S2(=O)=O	none (no result: Pf Dd2 inh)
C[C@H]1CN([C@@H](C)CO)C(=O)c2cc(-c3ccc(F)cc3)cnc2O[C@H]1CN(C)C(=O)NC1CCCC1	none
Cc1ccccc1-c1cnc2c(c1)C(=O)N([C@@H](C)CO)C[C@H](C)[C@@H](CN(C)C(=O)CN(C)C)O2	none
COc1ccc(S(=O)(=O)N(C)C[C@@H]2OCCCC[C@@H](C)Oc3ccc(NC(=O)Nc4ccccc4)cc3C(=O)N([C@@H](C)CO)C[C@@H]2C)cc1	Pf Dd2 inh -82.7
O=C(C[C@@H]1C[C@@H]2c3cc(NC(=O)Nc4ccc(C(F)(F)F)cc4)ccc3O[C@@H]2[C@@H](CO)O1)NCc1cccnc1	none
COc1ccc(S(=O)(=O)N(C)C[C@H]2OCc3ccccc3-c3c(n(C)c4ccccc34)C(=O)N([C@H](C)CO)C[C@H]2C)cc1	none
